The text below walks through data of paper PMC2872922 (Journal of medicinal chemistry, 2010).

Data set [1] concerns the target K18 tau fragment bearing the P301L mutation (K18PL) (Homo sapiens, UniProt P10636, P618L). The experiment in a line: Heparin-induced tau K18PL fibrillization assay monitored by thioflavine-T. Type of data set: biochemical.
Data set [2] deals with tau40-promoted MT-polymerization (tubulin) (Homo sapiens, UniProt P10636). Briefly: MT-assembly. Type of data set: biochemical. As to conditions: 50 μM compound, 30 μM tubulin, 20 μM tau40. In outline:
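Wild-type full-length human tau40 (2N4R) was preincubated with test compound for 120 min at room temperature in RAB (100 mM MES pH 6.9, 1 mM […], 0.5 mM MgSO4). Bovine brain tubulin and GTP were then added. Final concentrations were 30 μM tubulin, 20 μM tau, 50 μM compound and 2 mM GTP, with a DMSO control. Polymerisation was followed at 37 °C by A340 every minute for 45 min.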

Data set [3] can be described thus: Brain and plasma levels 1 h after i.p. administration. As to conditions: female, B6C3F1, mouse, brain, ip, 5 mg/kg, Brain level, mice, 5 mg/kg i.p. Type of data set: in vivo. An outline of the steps: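 Two-month-old female B6C3F1 mice, three per compound, given test compound 5 mg/kg i.p. and sampled at 1 h. Brain hemispheres were homogenised in 10 mM ammonium acetate pH 5.7 (1:2 w/v), and plasma was collected on EDTA. Samples were acetonitrile-extracted and quantified by LC-MS/MS (MRM, positive ESI) against spiked brain/plasma standards (4–4000 ng/mL) using a 1/x-weighted linear fit and triplicate injections.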

The nature of data set [4]: Brain and plasma levels after oral administration. The class given is in vivo. The settings on record: mice, oral gavage 5 mg/Kg. An outline of the steps: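 Female B6C3F1 mice, two months old, were dosed with test compound at 5 mg/kg by oral gavage. Brain homogenate (10 mM ammonium acetate pH 5.7, 1:2 w/v) and EDTA plasma were extracted with acetonitrile. Levels were measured by LC-MS/MS with MRM detection, quantified from matrix-matched standard curves (4–4000 ng/mL) by 1/x-weighted linear regression on the mean of triplicate injections.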

The conditions of data set [5]: Phase 2 study, 321 patients with mild or moderate AD; cited from earlier work.

tau40-promoted MT-polymerization (tubulin), sequence (P10636 1-441 isoform P10636-8): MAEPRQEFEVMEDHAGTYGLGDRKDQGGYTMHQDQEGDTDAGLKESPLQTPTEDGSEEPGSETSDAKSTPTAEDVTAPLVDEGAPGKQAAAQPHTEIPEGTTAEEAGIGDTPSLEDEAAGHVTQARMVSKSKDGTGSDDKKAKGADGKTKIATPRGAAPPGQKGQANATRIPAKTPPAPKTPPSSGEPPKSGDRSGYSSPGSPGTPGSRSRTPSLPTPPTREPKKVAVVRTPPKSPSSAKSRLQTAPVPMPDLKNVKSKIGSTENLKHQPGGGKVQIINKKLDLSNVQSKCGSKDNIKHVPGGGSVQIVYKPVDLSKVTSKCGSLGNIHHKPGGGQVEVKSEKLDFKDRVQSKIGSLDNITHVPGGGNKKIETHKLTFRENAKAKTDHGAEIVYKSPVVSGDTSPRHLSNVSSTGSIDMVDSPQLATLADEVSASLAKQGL
K18 tau fragment bearing the P301L mutation (K18PL), sequence (P10636 561-689 P618L): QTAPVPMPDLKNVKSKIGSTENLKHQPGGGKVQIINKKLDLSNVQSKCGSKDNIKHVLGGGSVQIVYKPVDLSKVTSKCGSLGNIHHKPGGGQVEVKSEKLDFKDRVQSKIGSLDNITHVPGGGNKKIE

For the molecule `CC(C)NC(=O)c1nn(-c2ccc(Br)cc2)c(=O)c2c(N)scc12` [Compound 19, 5-Amino-3-(4-bromophenyl)-N-isopropyl-4-oxo-3,4-dihydrothieno[3,4-d]pyridazine-1-carboxamide], it took 3.1 ± 0.6 µM to reach half-maximal inhibition in data set [1] (IC50).
As for `CCOC(=O)c1nn(-c2ccc(Cl)cc2)c(=O)c2c(N)scc12` [Compound 8, Ethyl 5-amino-3-(4-chlorophenyl)-4-oxo-3,4-dihydrothieno[3,4-d]pyridazine-1-carboxylate], the IC50 (in general, the concentration at which inhibition is half-maximal) in data set [1] worked out at 3.8 ± 1.6 µM. For the same molecule, in data set [2], the “Interference with the normal MT-stabilizing function of tau” value (“Interference” below) is “did not appear to interfere”.
Consider `CCNC(=O)c1nn(-c2ccc(Cl)cc2)c(=O)c2c(N)scc12` [Compound 14, 5-Amino-3-(4-chlorophenyl)-N-ethyl-4-oxo-3,4-dihydrothieno[3,4-d]pyridazine-1-carboxamide], for which the IC50 in data set [1] came to 6.9 ± 3.4 µM. In data set [3], this molecule displayed a concentration at 1 h of more than 800 ng/g.
`CC(C)NC(=O)c1nn(-c2ccc(Cl)cc2)c(=O)c2c(N)scc12` [Compound 15, 5-Amino-3-(4-chlorophenyl)-N-isopropyl-4-oxo-3,4-dihydrothieno[3,4-d]pyridazine-1-carboxamide] displayed an IC50 in data set [1] of 5.9 ± 4.7 µM. In data set [3], this molecule had a concentration at 1 h of more than 800 ng/g. In addition, in data set [4], the “Brain concentration after oral administration” value is given as “significant concentrations”.
For `Nc1scc2c(C(=O)NC3CC3)nn(-c3ccc(Cl)cc3)c(=O)c12` [Compound 16, 5-Amino-3-(4-chlorophenyl)-N-cyclopropyl-4-oxo-3,4-dihydrothieno[3,4-d]pyridazine-1-carboxamide], in data set [1], the IC50 amounted to 8.1 ± 5.7 µM. This molecule gave a concentration at 1 h in data set [3] of more than 800 ng/g. Also, the “Brain concentration after oral administration” value in data set [4] is on record as “significant concentrations”.
On to `CNC(=O)c1nn(-c2ccc(Cl)cc2)c(=O)c2c(N)scc12` [Compound 13, 5-Amino-3-(4-chlorophenyl)-N-methyl-4-oxo-3,4-dihydrothieno[3,4-d]pyridazine-1-carboxamide], for which, in data set [1], it took 21.7 ± 16 µM to reach half-maximal inhibition (IC50).
In the case of `CN(C)c1ccc2nc3ccc(=[N+](C)C)cc-3sc2c1` [methylene blue], in data set [5], the “Cognitive decline compared to placebo” value is reported as “significant reduction in cognitive decline”.
`CCN(C)C(=O)c1nn(-c2ccc(Cl)cc2)c(=O)c2c(N)scc12` [Compound 18, 5-Amino-3-(4-chlorophenyl)-N-ethyl-N-methyl-4-oxo-3,4-dihydrothieno[3,4-d]pyridazine-1-carboxamide]: the IC50 in data set [1] was 32 ± 4.1 µM.
For the molecule `Nc1scc2c(C(=O)O)nn(-c3ccc(Cl)cc3)c(=O)c12` [Compound 11, 5-Amino-3-(4-chlorophenyl)-4-oxo-3,4-dihydrothieno[3,4-d]pyridazine-1-carboxylic acid], in data set [1], the IC50 turned out to be 5.4 ± 2.3 µM. The “Interference” value in data set [2] was “did not appear to interfere”.
For the molecule `CC(C)OC(=O)c1nn(-c2ccc(Cl)cc2)c(=O)c2c(N)scc12` [Compound 10, Isopropyl 5-amino-3-(4-chlorophenyl)-4-oxo-3,4-dihydrothieno[3,4-d]pyridazine-1-carboxylate], half-maximal inhibition in data set [1] (IC50) required 1.6 ± 1.1 µM. The “Interference” value in data set [2] is on record as “did not appear to interfere”.
With `CN(C)C(=O)c1nn(-c2ccc(Cl)cc2)c(=O)c2c(N)scc12` [Compound 17, 5-Amino-3-(4-chlorophenyl)-N,N-dimethyl-4-oxo-3,4-dihydrothieno[3,4-d]pyridazine-1-carboxamide], the IC50 in data set [1] is 20.5 ± 13.6 µM.
